{"source": "ChEMBL document CHEMBL1123492", "about": "“Carboxyl-modified amino acids and peptides as protease inhibitors” (J Med Chem, 1986)", "key": {"Papain": {"target": "T1, Papain (Carica papaya, UniProt P00784)", "T1 sequence (P00784 whole entry)": "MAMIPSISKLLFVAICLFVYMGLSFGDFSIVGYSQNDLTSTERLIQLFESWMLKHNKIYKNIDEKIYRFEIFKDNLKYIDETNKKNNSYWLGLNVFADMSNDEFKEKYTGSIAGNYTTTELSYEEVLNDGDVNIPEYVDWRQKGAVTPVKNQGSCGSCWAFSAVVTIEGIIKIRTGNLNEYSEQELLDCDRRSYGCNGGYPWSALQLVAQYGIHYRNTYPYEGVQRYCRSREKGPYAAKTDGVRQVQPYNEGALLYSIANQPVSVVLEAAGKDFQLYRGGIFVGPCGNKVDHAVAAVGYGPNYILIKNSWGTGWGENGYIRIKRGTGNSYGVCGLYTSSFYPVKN", "assay": "Compound was tested for Inhibition of Papain", "procedure,_shortened": "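Papain activated 45 min at 25 °C in 50 mM phosphate pH 6.2 with 1 mM EDTA and 0.25 mM cysteine, made fresh daily. N-Cbz-Gly p-nitrophenyl ester hydrolysis at 25 °C read at 340 nm (Δε 6000 M⁻¹ cm⁻¹), corrected for nonenzymic hydrolysis. Compounds in acetonitrile or DMF, final <2.5% v/v. Reversible Ki by Lineweaver–Burk; irreversible Ki and k2 by Kitz–Wilson.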"}, "Chymotrypsinogen A": {"target": "Chymotrypsinogen A (Bos taurus, UniProt P00766)", "assay": "Compound was tested for Inhibition of Chymotrypsinogen", "procedure,_shortened": "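Chymotrypsin hydrolysis of glutaryl-L-Phe p-nitroanilide followed photometrically. Km of substrate and Ki of reversible inhibitors from Lineweaver–Burk double-reciprocal plots, Ki from replots of Km(app)/Vmax vs [I]; slopes and intercepts by linear regression. Test compounds added in methanol (<5% of final volume).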"}, "Dipeptidyl peptidase 1 [1]": {"target": "T2, Dipeptidyl peptidase 1 (Homo sapiens, UniProt P53634)", "T2 sequence (P53634 25-134 limits assumed)": "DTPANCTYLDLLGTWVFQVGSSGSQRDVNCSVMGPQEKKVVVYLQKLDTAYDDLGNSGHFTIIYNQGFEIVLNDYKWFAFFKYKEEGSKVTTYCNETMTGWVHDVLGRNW", "T2 sequence (P53634 231-394 limits assumed)": "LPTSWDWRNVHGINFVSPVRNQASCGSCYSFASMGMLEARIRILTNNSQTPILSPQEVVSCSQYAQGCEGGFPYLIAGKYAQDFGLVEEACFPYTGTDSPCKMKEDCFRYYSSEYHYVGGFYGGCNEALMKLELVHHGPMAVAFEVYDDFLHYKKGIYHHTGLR", "T2 sequence (P53634 395-463 limits assumed)": "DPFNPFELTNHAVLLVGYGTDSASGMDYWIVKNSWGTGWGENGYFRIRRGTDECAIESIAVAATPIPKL", "assay": "Compound was tested for Inhibition of Dipeptidyl aminopeptidase 1", "procedure,_shortened": "(§1)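 Cathepsin C diluted 1:200 daily in ice-cold 50 mM citrate pH 5 with 10 mM cysteamine. Gly-Phe p-nitroanilide hydrolysis at 37 °C read at 405 nm (Δε 9900 M⁻¹ cm⁻¹), started by adding substrate to prewarmed enzyme/inhibitor. Irreversible inhibition: enzyme preincubated with varied inhibitor levels, aliquots diluted into substrate over time. k_app from ln(% activity) vs time; Ki and k2 from 1/k_app vs 1/[I].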"}, "[2]": {"assay": "Compound was tested for Inhibition of Leucine aminopeptidase-M"}, "[3]": {"assay": "Compound was tested for Inhibition of leucine aminopeptidase-C"}, "[4]": {"assay": "Compound was tested for Inhibition of Leucine aminopeptidase-M; NI is No inhibition at 40 mM"}, "Dipeptidyl peptidase 1 [5]": {"target": "T2, Dipeptidyl peptidase 1", "assay": "Compound was tested for Inhibition of dipeptidyl Dipeptidyl aminopeptidase 1", "procedure,_shortened": "as §1"}}, "note": "Where a SMILES comes first, the peptide text is derived from it.", "data": [{"molecule": "C=CCNC(=O)C(Cc1ccccc1)NC(C)=O", "note": "(stereo not drawn)", "values": [{"measurement": "Ki", "setting": "Papain", "value": 9.2, "unit": "mM"}]}, {"molecule": "CC(=O)NC(Cc1ccccc1)C(=O)NCC(=N)S", "note": "(stereo not drawn)", "values": [{"measurement": "Ki", "setting": "Papain", "value": 0.095, "unit": "mM"}]}, {"molecule": "COC(=O)/C=C/C(Cc1ccccc1)NC(C)=O", "note": "(stereo not drawn)", "values": [{"measurement": "Ki", "setting": "Chymotrypsinogen A", "value": 30.8, "unit": "mM"}]}, {"molecule": "COC(=O)CCCNC(=O)C(Cc1ccccc1)NC(C)=O", "note": "(stereo not drawn)", "values": [{"measurement": "Ki", "setting": "Papain", "value": 19.5, "unit": "mM"}]}, {"molecule": "N#CC(Cc1ccccc1)NC(=O)CN", "note": "(stereo not drawn)", "values": [{"measurement": "Ki", "setting": "Dipeptidyl peptidase 1 [1]", "value": 0.0027, "unit": "mM"}]}, {"molecule": "CC(=O)NC(Cc1ccccc1)C(N)=S", "note": "(stereo not drawn)", "values": [{"measurement": "Ki", "setting": "Chymotrypsinogen A", "value": 23, "unit": "mM"}]}, {"molecule": "CC(=O)NC(/C=C/S(C)(=O)=O)Cc1ccccc1", "note": "(stereo not drawn)", "values": [{"measurement": "Ki", "setting": "Chymotrypsinogen A", "value": 29.4, "unit": "mM"}]}, {"molecule": "CC(=O)NC(Cc1ccccc1)C(=O)NCC#N", "note": "(stereo not drawn)", "values": [{"measurement": "Ki", "setting": "Papain", "value": 0.0011, "unit": "mM"}]}, {"molecule": "COC(=O)/C=C/C(N)Cc1ccccc1", "note": "(stereo not drawn)", "values": [{"measurement": "Ki", "setting": "[2]", "value": 61, "unit": "mM"}, {"measurement": "Ki", "setting": "[3]", "value": 23.7, "unit": "mM"}]}, {"molecule": "CC(=O)NC(C#N)Cc1ccccc1", "note": "(stereo not drawn)", "values": [{"measurement": "Ki", "setting": "Chymotrypsinogen A", "value": 5.3, "unit": "mM"}]}, {"molecule": "CS(=O)(=O)/C=C/C(Cc1ccccc1)NC(=O)CN", "note": "(stereo not drawn)", "values": [{"measurement": "Ki", "setting": "Dipeptidyl peptidase 1 [1]", "value": 0.18, "unit": "mM"}]}, {"molecule": "COC(=O)/C=C/C(Cc1ccccc1)NC(=O)CN", "note": "(stereo not drawn)", "values": [{"measurement": "Ki", "setting": "Dipeptidyl peptidase 1 [1]", "value": 0.22, "unit": "mM"}]}, {"molecule": "N#CC(N)Cc1ccccc1", "note": "(stereo not drawn)", "values": [{"measurement": "Ki", "setting": "[2]", "value": 67, "unit": "mM"}, {"measurement": "Ki", "setting": "[3]", "value": 26.4, "unit": "mM"}]}, {"molecule": "NC(=O)C(N)Cc1ccccc1", "note": "(stereo not drawn)", "values": [{"measurement": "Ki", "setting": "[2]", "value": 14.8, "unit": "mM"}, {"measurement": "Ki", "setting": "[3]", "value": 14.1, "unit": "mM"}]}, {"molecule": "CS(=O)(=O)/C=C/C(N)Cc1ccccc1", "note": "(stereo not drawn)", "values": [{"measurement": "Ki", "setting": "[2]", "value": 3.7, "unit": "mM"}, {"measurement": "Ki", "setting": "[3]", "value": 8.8, "unit": "mM"}]}, {"molecule": "CC(=O)NC(Cc1ccccc1)C(N)=O", "note": "(stereo not drawn)", "values": [{"measurement": "Ki", "setting": "Chymotrypsinogen A", "value": 13.9, "unit": "mM"}]}, {"molecule": "N=C(S)C(N)Cc1ccccc1", "note": "(stereo not drawn)", "values": [{"measurement": "Ki", "setting": "[4]", "value": "No inhibition"}]}, {"molecule": "CC(=O)N[C@@H](Cc1ccccc1)C(=O)NCC(N)=O", "note": "(Ac-Phe-Gly-NH2)", "values": [{"measurement": "Ki", "setting": "Papain", "value": 4.7, "unit": "mM"}]}, {"molecule": "NCC(=O)N[C@@H](Cc1ccccc1)C(N)=O", "note": "(H-Gly-Phe-NH2)", "values": [{"measurement": "Ki", "setting": "Dipeptidyl peptidase 1 [5]", "value": 6.2, "unit": "mM"}]}]}
